Reference: paper PMC2832854 (NeuroImage, 2009)
“And” between values parts separate entries of the source, which are not always exact repeats. Equal entries are not always repeated. Where two headings read alike, the source gives them in different places. Each block holds one compound with its values, some of them ahead of it.

Experiments:
[1] = target: TSPO; assay type: binding, human; details: for Ki: read-out: KI of PBR28, displacement of [3H]PK 11195, mean ± SD; for Specific Binding: single radioligand concentration normalized to 0.5 nM, displacer PBR28
[2] = target: TSPO; details: read-out: KI to monkey brain, ref Briard et al., 2008; cited from earlier work
[3] = target: ABCB1 (P-glycoprotein) (Homo sapiens, UniProt P08183); assay type: cell-based; details: 5 nM radioligand
[4] = target: ABCC1 (Homo sapiens, UniProt P33527); assay: Substrate specificity: radioligand accumulation in MCF-7 / MCF-7/VP16 cells; assay type: cell-based; details: 5 nM radioligand
[5] = target: T1, ABCG2 (Homo sapiens, UniProt Q9UNQ0); assay: Substrate specificity: radioligand accumulation in H460 / H460/MX20 cells; assay type: cell-based; details: 5 nM radioligand
T1 sequence (Q9UNQ0 1-655): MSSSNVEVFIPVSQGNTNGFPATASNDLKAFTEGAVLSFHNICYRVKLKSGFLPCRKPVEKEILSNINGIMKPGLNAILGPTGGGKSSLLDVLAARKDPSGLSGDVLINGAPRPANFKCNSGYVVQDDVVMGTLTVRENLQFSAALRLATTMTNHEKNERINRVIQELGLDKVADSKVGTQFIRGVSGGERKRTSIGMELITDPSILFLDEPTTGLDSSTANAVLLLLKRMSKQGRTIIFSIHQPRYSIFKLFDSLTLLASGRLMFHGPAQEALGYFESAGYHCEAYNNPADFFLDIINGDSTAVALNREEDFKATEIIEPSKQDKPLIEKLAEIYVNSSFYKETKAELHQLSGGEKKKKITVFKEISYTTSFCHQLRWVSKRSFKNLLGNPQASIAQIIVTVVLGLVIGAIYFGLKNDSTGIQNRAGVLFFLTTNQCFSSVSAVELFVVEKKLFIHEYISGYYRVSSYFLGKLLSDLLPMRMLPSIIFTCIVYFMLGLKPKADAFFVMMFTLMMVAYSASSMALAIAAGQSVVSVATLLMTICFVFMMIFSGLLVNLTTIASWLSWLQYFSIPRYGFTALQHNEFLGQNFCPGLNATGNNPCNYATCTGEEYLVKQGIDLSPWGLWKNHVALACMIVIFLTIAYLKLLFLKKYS

[6] = system: 18 kDa translocator protein (TSPO); assay: Human whole-body PET imaging, organ uptake in binders and non-binders; assay type: in vivo; details: for Organ uptake (area under time-activity curve): 5 to 20 min
[7] = system: TSPO; assay type: in vivo, rhesus monkeys (Macaca mulatta); details: for Decrease of area under the curve by pre-blockade: 0 to 120 min, nonradioactive PBR28; for Time at which uptake declined to 50% of peak: after pre-blockade
How it was run: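 Two male rhesus monkeys (13.2 ± 2.1 kg) each had two scans. The baseline scan followed i.v. 11C-labelled TSPO radioligand (276 ± 8 MBq, posterior tibial vein). The second followed unlabelled TSPO ligand 5 mg/kg i.v. given 30 min before radioligand (277 ± 21 MBq). 2D dynamic whole-body PET covered 4 segments, head to upper thigh, in 22 frames (75 s–15 min) over 120 min. Organ SUV curves were integrated over 5–20 and 0–120 min.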

[8] = system: TSPO; assay type: in vivo, rhesus monkeys
[9] = system: TSPO; details: cited from earlier work
[10] = system: TSPO; details: 0 to 120 min, ref Imaizumi et al., 2008, cited from earlier work
[11] = saturation curve, homologous displacement, binders

ABCC1, sequence (P33527 whole entry): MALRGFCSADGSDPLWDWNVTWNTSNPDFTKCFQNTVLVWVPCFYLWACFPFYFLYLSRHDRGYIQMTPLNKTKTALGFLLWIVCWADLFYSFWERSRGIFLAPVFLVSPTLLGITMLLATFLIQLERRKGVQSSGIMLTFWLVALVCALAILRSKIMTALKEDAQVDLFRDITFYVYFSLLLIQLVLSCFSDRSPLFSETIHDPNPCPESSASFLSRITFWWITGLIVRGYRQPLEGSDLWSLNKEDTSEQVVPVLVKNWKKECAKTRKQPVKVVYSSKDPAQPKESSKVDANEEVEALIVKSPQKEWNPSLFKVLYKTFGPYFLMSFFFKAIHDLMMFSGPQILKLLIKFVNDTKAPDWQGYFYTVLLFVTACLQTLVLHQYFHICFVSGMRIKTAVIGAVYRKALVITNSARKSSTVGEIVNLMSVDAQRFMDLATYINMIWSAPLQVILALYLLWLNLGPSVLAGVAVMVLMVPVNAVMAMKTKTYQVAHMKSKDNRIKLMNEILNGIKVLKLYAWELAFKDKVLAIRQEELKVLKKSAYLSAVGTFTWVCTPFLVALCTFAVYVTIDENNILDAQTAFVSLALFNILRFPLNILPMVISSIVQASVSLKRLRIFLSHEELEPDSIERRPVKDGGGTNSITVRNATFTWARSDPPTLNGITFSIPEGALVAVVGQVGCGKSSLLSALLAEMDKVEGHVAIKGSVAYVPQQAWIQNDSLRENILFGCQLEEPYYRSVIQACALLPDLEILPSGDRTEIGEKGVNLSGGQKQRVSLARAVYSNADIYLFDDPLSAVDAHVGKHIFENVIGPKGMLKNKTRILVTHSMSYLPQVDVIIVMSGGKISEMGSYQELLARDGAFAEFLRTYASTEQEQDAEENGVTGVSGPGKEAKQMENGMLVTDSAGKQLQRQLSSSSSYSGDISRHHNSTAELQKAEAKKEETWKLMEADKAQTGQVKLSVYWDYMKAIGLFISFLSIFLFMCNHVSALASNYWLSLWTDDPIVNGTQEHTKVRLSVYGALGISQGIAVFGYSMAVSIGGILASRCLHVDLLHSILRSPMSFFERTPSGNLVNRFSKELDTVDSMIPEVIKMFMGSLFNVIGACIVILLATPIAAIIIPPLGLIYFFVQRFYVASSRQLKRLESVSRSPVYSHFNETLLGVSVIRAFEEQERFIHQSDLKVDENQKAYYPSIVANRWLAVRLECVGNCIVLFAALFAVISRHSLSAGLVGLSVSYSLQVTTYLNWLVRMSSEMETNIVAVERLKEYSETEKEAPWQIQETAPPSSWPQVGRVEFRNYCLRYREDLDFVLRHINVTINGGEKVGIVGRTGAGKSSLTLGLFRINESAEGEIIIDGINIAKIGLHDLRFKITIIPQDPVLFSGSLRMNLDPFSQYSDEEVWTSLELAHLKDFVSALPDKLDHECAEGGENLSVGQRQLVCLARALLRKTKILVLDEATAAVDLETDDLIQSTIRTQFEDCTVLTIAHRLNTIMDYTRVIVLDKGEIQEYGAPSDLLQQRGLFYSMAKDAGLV
ABCB1 (P-glycoprotein), sequence (P08183 whole entry): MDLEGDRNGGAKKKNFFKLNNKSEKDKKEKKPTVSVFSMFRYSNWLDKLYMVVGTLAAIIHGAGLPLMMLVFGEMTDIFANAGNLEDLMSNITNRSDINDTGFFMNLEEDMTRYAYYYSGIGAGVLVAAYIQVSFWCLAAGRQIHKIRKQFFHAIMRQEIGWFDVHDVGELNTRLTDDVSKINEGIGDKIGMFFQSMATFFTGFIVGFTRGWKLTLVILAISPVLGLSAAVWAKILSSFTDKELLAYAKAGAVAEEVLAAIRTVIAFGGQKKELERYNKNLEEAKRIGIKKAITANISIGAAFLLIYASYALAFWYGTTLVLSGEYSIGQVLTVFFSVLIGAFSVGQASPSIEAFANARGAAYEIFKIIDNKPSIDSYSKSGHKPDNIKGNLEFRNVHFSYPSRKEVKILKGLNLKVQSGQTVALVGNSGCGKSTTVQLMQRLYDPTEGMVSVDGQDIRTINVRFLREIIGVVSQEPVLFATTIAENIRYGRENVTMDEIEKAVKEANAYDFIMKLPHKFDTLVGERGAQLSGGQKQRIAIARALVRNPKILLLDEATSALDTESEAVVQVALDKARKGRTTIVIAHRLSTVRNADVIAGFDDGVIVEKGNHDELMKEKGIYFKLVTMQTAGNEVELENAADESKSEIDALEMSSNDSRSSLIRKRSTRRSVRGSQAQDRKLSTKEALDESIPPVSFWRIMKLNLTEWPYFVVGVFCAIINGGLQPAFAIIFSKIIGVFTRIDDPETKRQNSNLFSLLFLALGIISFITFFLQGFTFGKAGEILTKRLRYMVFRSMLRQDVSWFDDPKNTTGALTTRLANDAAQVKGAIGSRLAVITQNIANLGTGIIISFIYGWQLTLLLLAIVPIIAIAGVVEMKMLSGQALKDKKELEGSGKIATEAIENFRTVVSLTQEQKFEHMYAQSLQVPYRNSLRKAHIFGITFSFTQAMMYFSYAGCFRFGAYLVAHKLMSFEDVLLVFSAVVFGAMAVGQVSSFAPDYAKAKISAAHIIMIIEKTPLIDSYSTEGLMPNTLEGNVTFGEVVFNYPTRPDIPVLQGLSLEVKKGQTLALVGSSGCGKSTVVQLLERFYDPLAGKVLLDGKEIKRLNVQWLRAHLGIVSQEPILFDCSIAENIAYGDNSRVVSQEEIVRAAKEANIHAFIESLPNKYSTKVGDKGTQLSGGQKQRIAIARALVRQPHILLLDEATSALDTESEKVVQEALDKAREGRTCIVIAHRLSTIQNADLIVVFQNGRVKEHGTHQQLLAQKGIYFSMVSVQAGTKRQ

Compound: COc1ccccc1CN(C(C)=O)c1cnccc1Oc1ccccc1 [PBR28]
Ki ([1]; binders): 6.1 ± 6.4 nM
Ki ([1]; non-binders): 67 nM and 67.4 nM
Ki [2]: 0.94 nM

Compound: COc1ccccc1CN(C(C)=O)c1cnccc1Oc1ccccc1 [[^3H]PBR28] [listing 1 of 2 here]
Substrate for transporter [3]: neither [^3H]PK 11195 nor [^3H]PBR8 was a substrate
Substrate for transporter [4]: neither [^3H]PK 11195 nor [^3H]PBR8 was a substrate
Substrate for transporter [5]: neither [^3H]PK 11195 nor [^3H]PBR8 was a substrate

Compound: COc1ccccc1CN(C(C)=O)c1cnccc1Oc1ccccc1 [[^3H]PBR28] [listing 2 of 2 here]
Specific binding, fold lower in non-binders than in binders ([1]; eight non-binders vs ten binders, single radioligand concentration): 36 fold
Affinity for TSPO, fold lower in non-binders than in binders ([1]; leukocyte membranes): more than ten-fold lower affinity
Bmax [1, 11]: 16.9 ± 8.0 pmol / mg protein
Kd [1, 11]: 1.8 ± 0.6 nM
Specific Binding ([1]; binders): 7.2 ± 2.2 pmol / mg protein

Compound: CCC(C)N(C)C(=O)c1cc2ccccc2c(-c2ccccc2Cl)n1 (stereo not shown) [[^3H]PK 11195]
Bmax [1, 11]: 10.4 ± 7.1 pmol / mg protein
Bmax ([1]; saturation curve, homologous displacement, non-binders): 15.1 ± 12.0 pmol / mg protein
Specific Binding ([1]; binders): 1.3 ± 0.5 pmol / mg protein
Substrate for transporter [3]: neither [^3H]PK 11195 nor [^3H]PBR8 was a substrate
Substrate for transporter [4]: neither [^3H]PK 11195 nor [^3H]PBR8 was a substrate
Substrate for transporter [5]: neither [^3H]PK 11195 nor [^3H]PBR8 was a substrate

Compound: CC[C@@H](C)N([11CH3])C(=O)c1cc2ccccc2c(-c2ccccc2Cl)n1 [[^11C]-(R)-PK 11195]
Organ uptake (area under time-activity curve) ([6]; brain, binders (n = 5)): 18.8 ± 1.0 SUV • min
Organ uptake (area under time-activity curve) ([6]; brain, non-binders (n = 5)): 17.5 ± 2.0 SUV • min
Organ uptake (area under time-activity curve) ([6]; heart, binders (n = 5)): 59.8 ± 4.9 SUV • min
Organ uptake (area under time-activity curve) ([6]; heart, non-binders (n = 5)): 48.8 ± 2.8 SUV • min
Organ uptake (area under time-activity curve) ([6]; kidney, binders (n = 5)): 63.8 ± 3.2 SUV • min
Organ uptake (area under time-activity curve) ([6]; kidney, non-binders (n = 5)): 60.7 ± 12.3 SUV • min
Organ uptake (area under time-activity curve) ([6]; lung, binders (n = 5)): 25.6 ± 3.7 SUV • min
Organ uptake (area under time-activity curve) ([6]; lung, non-binders (n = 5)): 18.7 ± 2.5 SUV • min
Organ uptake (area under time-activity curve) ([6]; spleen, binders (n = 5)): 65.6 ± 9.3 SUV • min
Organ uptake (area under time-activity curve) ([6]; spleen, non-binders (n = 5)): 53.4 ± 11.4 SUV • min
Decrease of area under the curve by pre-blockade ([7]; brain): 14%
Area under the time-activity curve ([7]; brain, 5 to 20 min, baseline): 28.2 SUV • min
Area under the time-activity curve ([7]; brain, 5 to 20 min, pre-blocked with PBR28 5 mg/kg i.v.): 29.1 SUV • min
Time at which uptake declined to 50% of peak ([7]; brain): 30 min
Area under the time-activity curve ([7]; heart, 5 to 20 min, baseline): 75.1 SUV • min
Area under the time-activity curve ([7]; heart, 5 to 20 min, pre-blocked with PBR28 5 mg/kg i.v.): 33.6 SUV • min
Decrease of area under the curve by pre-blockade ([7]; kidney): 30%
Area under the time-activity curve ([7]; kidney, 5 to 20 min, baseline): 166.3 SUV • min
Area under the time-activity curve ([7]; kidney, 5 to 20 min, pre-blocked with PBR28 5 mg/kg i.v.): 60.5 SUV • min
Decrease of area under the curve by pre-blockade ([7]; lung): 31%
Area under the time-activity curve ([7]; lung, 5 to 20 min, baseline): 29.6 SUV • min
Area under the time-activity curve ([7]; lung, 5 to 20 min, pre-blocked with PBR28 5 mg/kg i.v.): 18.3 SUV • min
Time at which uptake declined to 50% of peak ([7]; other organs): ≤ 5 min
Area under the time-activity curve lower in pre-blocked than in baseline scans ([7]; peripheral organs (heart, lung, spleen, kidney), 5 to 20 min): 38 – 76%
Area under the time-activity curve ([7]; spleen, 5 to 20 min, baseline): 87.1 SUV • min
Area under the time-activity curve ([7]; spleen, 5 to 20 min, pre-blocked with PBR28 5 mg/kg i.v.): 20.6 SUV • min
Peak uptake of radioactivity in brain ([8]; after blockade with PBR28 5 mg/kg i.v.): 3.43 SUV
Peak uptake of radioactivity in brain ([8]; baseline): 1.64 SUV
Share of uptake in monkey brain that is specific (displaceable) ([9]; without correction for peripheral clearance, ref Petit-Taboue et al., 1991): about 50%

Organ uptake (area under time-activity curve) ([6]; brain, binders (n = 5)): 27.3 ± 3.4 SUV • min
Organ uptake (area under time-activity curve) ([6]; brain, non-binders (n = 5)): 13.8 ± 1.3 SUV • min
Organ uptake (area under time-activity curve) ([6]; heart, binders (n = 5)): 72.3 ± 10.3 SUV • min
Organ uptake (area under time-activity curve) ([6]; heart, non-binders (n = 5)): 29.7 ± 4.7 SUV • min
Organ uptake (area under time-activity curve) ([6]; kidney, binders (n = 5)): 109.3 ± 12.9 SUV • min
Organ uptake (area under time-activity curve) ([6]; kidney, non-binders (n = 5)): 33.4 ± 15.5 SUV • min
Organ uptake (area under time-activity curve) ([6]; lung, binders (n = 5)): 44.9 ± 6.5 SUV • min
Organ uptake (area under time-activity curve) ([6]; lung, non-binders (n = 5)): 13.6 ± 2.0 SUV • min
Organ uptake (area under time-activity curve) ([6]; spleen, binders (n = 5)): 131.6 ± 19.3 SUV • min
Organ uptake (area under time-activity curve) ([6]; spleen, non-binders (n = 5)): 34.1 ± 11.0 SUV • min
Compound: CC(=O)N(Cc1ccccc1O[11CH3])c1cnccc1Oc1ccccc1 [[^11C]PBR28]
Uptake lower in non-binders than in binders ([6]; all five organs with high densities of TSPO (lung, heart, brain, kidney, spleen)): 50% to 75%
Decrease of area under the curve by pharmacological blockade ([10]; brain): 42%
Decrease of area under the curve by pharmacological blockade ([10]; kidney): 50%
Decrease of area under the curve by pharmacological blockade ([10]; lung): 70%
Share of uptake in monkey brain that is specific ([9]; ref Imaizumi et al., 2008): More than 90%
